Assay results as given in ChEMBL document CHEMBL5226313, “Discovery of an Orally Efficacious MYC Inhibitor for Liver Cancer Using a GNMT-Based High-Throughput Screening System and Structure-Activity Relationship Analysis” (J Med Chem, 2021).
Activity calls are given as the source filed them. The calls are words filed in the database; no cut-off is given here.

How the values were obtained:
[1] = target: T1, Glycine N-methyltransferase (Homo sapiens) (UniProt Q14749); assay: Induction of GNMT in human H7GPL cells assessed as fold increase in promoter-driven luciferase reporter expression at 10 uM measured after 24 hrs by luminescence assay relative to control; format: cell-based; settings: filed as activator
T1 sequence (whole entry): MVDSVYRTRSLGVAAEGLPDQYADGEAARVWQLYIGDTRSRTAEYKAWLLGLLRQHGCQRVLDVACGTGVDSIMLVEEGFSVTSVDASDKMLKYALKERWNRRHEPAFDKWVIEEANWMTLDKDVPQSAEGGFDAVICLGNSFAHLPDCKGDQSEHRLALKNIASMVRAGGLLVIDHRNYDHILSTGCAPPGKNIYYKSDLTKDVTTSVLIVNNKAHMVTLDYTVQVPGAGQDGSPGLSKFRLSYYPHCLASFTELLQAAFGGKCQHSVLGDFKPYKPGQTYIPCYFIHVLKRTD

[2] = target: T1, Glycine N-methyltransferase (Homo sapiens); assay: Induction of GNMT in human H7GPL cells assessed as fold increase in promoter-driven luciferase reporter expression at 2.5 uM measured after 24 hrs by luminescence assay relative to control; format: cell-based; settings: filed as activator
Summary of the method: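 H7GPL cells (Huh7 carrying a stable lentiviral GNMT promoter–luciferase reporter, kept in 1 μg/mL puromycin) treated with compound for 24 h, then luciferase measured. Luciferase activity normalised to cell viability and expressed as fold over solvent control; means ± SD, n = 3.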

[3] = Cytotoxicity against human H7GPL cells at 10 uM measured after 72 hrs by MTS assay; format: toxicity, cell-based
Summary of the method: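 H7GPL-1 cells seeded at 3 × 10³ per well overnight, then exposed to 10 μM compound for 72 h. Medium replaced with MTS/PMS reagent (20:1) and incubated 1.5 h at 37 °C in 5% CO2; absorbance read at 490 nm. Viability expressed relative to control, where 100% means no cytotoxicity.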

HepG2 [4] = assay: Antiproliferative activity against human HepG2 cells assessed as inhibition of cell growth incubated for 72 hrs by Alamar blue assay; format: functional, cell-based; settings: dose 0.3-80 µM
Summary of the method: (§1)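 Cells seeded in 96-well plates and exposed to a range of drug concentrations for 72 h; Alamar Blue added for a further 4 h. Viable cells expressed as percentage of solvent-treated control; means ± SD, n = 3. Cells kept in DMEM with 10% FBS, 2 mM L-glutamine, 0.1 mM non-essential amino acids and antibiotics at 37 °C in humidified CO2.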

Huh-7 [5] = assay: Antitumor activity against human Huh-7 cells xenografted in mouse tumor model assessed as reduction in tumor volume at 10 to 25 mg/kg, po treated for 30 days; format: functional, organism-based; settings: dose 10-25 mg/kg, time 30.0 day
Summary of the method: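 Huh7 xenografts (1 × 10⁶ cells s.c., right flank) in female Balb/c nude mice aged 5–6 weeks. After tumors became palpable, mice were randomised and dosed orally every day at 10 or 25 mpk, or solvent; sorafenib 25 mpk as comparator. Caliper monitoring of tumor growth over about 4 weeks; mean ± SE, n = 6.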

Huh-7 [6] = assay: Reduction in MYC protein expression in tumor of mouse xenografted with human Huh-7 cells at 10 to 25 mg/kg, po treated for 30 days; format: functional, organism-based; settings: dose 10-25 mg/kg, time 30.0 day
Summary of the method: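 Tumors taken from Huh7 xenografted nude mice dosed orally every day at 10 or 25 mpk. Tumor lysates prepared in RIPA buffer containing phosphatase and protease inhibitors. MYC and GNMT detected by immunoblot with β-actin as loading control; n = 6 mice per group.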

HepG2 [7] = assay: Inhibition of colony formation in human HepG2 cells after 10 days by crystal violet staining based assay; format: functional, cell-based; settings: dose 0.6-10 µM, time 10.0 day
Summary of the method: (§2)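 Cells seeded at 1 × 10⁴ per well overnight in six-well plates, then exposed to the specified drug concentrations for 10 days at 37 °C in 5% CO2. Surviving colonies stained with crystal violet and counted; means ± SD, n = 3.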

HepG2 [8] = assay: Effect on HDAC2 protein expression in human HepG2 cells at 0.6 to 10 uM incubated for 24 hrs by immunoblot analysis; format: functional, cell-based; settings: dose 0.6-10 µM
Summary of the method: (§3)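 Huh7 or HepG2 cells exposed to the indicated concentrations for 24 h. Lysates prepared in RIPA buffer with phosphatase inhibitors (10 mM Na3VO4, 1 mM NaF, 5 mM NaPPi) and protease inhibitor cocktail; protein quantified by Bio-Rad assay. HDAC1 and HDAC2 detected by immunoblot, with GAPDH as loading control.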

Huh-7 [9] = assay: Increase in p21 expression in human Huh-7 cells at 0.6 to 10 uM incubated for 24 hrs by qRT-PCR analysis; settings: dose 0.6-10 µM
Hep 3B2 = assay: Antiproliferative activity against human Hep3B cells assessed as inhibition of cell growth incubated for 72 hrs by Alamar blue assay; format: functional, cell-based; settings: dose 0.3-80 µM; summary of the method: as §1
Huh-7 [10] = assay: Effect on HDAC2 protein expression in human Huh-7 cells at 0.6 to 10 uM incubated for 24 hrs by immunoblot analysis; format: functional, cell-based; settings: dose 0.6-10 µM; summary of the method: as §3
[11] = Toxicity in NOD-SCID mouse assessed as body weight at 10 to 25 mg/kg, po treated for 30 days; format: organism-based; settings: in vivo, 720 h, dose 10-25 mg/kg, time 30 day
Summary of the method: (§4)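 Huh7 cells (1 × 10⁶) were injected subcutaneously into the right flank of five- to six-week-old female mice. Once tumours were palpable, mice were randomised and dosed orally every day for 30 days at 10 or 25 mpk, with vehicle and sorafenib (25 mpk) groups alongside. Survival, body weight, liver function tests and organ morphology were monitored during treatment.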

[12] = Drug uptake in NOD-SCID mouse assessed as compound level in liver tissue at 25 mg/kg, po treated for 30 days; settings: in vivo, 720 h
[13] = Toxicity in NOD-SCID mouse assessed as liver function at 10 to 25 mg/kg, po treated for 30 days; format: organism-based; settings: in vivo, 720 h, dose 10-25 mg/kg, time 30 day; summary of the method: as §4
HepG2 [14] = assay: Effect on HDAC1 protein expression in human HepG2 cells at 0.6 to 10 uM incubated for 24 hrs by immunoblot analysis; format: functional, cell-based; settings: dose 0.6-10 µM; summary of the method: as §3
Huh-7 [15] = assay: Antiproliferative activity against human Huh-7 cells assessed as inhibition of cell growth incubated for 72 hrs by Alamar blue assay; format: functional, cell-based; settings: dose 0.3-80 µM; summary of the method: as §1
Huh-7 [16] = assay: Effect on HDAC1 protein expression in human Huh-7 cells at 0.6 to 10 uM incubated for 24 hrs by immunoblot analysis; format: functional, cell-based; settings: dose 0.6-10 µM; summary of the method: as §3
[17] = Toxicity in NOD-SCID mouse assessed as organ morphology at 10 to 25 mg/kg, po treated for 30 days; format: organism-based; settings: in vivo, 720 h, dose 10-25 mg/kg, time 30 day; summary of the method: as §4
Huh-7 [18] = assay: Inhibition of colony formation in human Huh-7 cells after 10 days by crystal violet staining based assay; format: functional, cell-based; settings: dose 0.6-10 µM, time 10.0 day; summary of the method: as §2
HepG2 [19] = assay: Inhibition of MYC mRNA expression in human HepG2 cells at 0.6 to 10 uM incubated for 24 hrs by immunoblot analysis; format: functional, cell-based; settings: dose 0.6-10 µM, in the assay text read “qRT-PCR analysis” for “immunoblot analysis”
Summary of the method: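 Huh7 or HepG2 cells treated with the indicated concentrations for 24 h. Myc mRNA measured by qRT-PCR and expressed as fold over solvent control; means ± SD, n = 3.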

[20] = Toxicity in NOD-SCID mouse assessed as survival at 10 to 25 mg/kg, po treated for 30 days; format: organism-based; settings: in vivo, 720 h, dose 10-25 mg/kg, time 30 day; summary of the method: as §4
Huh-7 [21] = assay: Antitumor activity against human Huh-7 cells xenografted in mouse tumor model assessed as inhibition of tumor growth at 25 to 300 mg/kg, po treated for 30 days; format: functional, organism-based; settings: dose 25-300 mg/kg, time 30.0 day
Summary of the method: (§5)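 Female Balb/c nude mice, 5–6 weeks old, injected subcutaneously in the right flank with 1 × 10⁶ Huh7 cells. Once tumors were palpable, animals were randomised and dosed orally every day for 30 days at 25, 100 or 300 mpk, or vehicle; sorafenib 25 mpk as reference group. Tumors measured by caliper throughout; body weight recorded during treatment.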

[22] = target: T1, Glycine N-methyltransferase (Homo sapiens); assay: Induction of GNMT in human H7GPL cells assessed as fold increase in promoter-driven luciferase reporter expression measured after 24 hrs by luminescence assay relative to control; format: cell-based; settings: filed as activator, dose 0.15-10 µM
Huh-7 [23] = assay: Induction of GNMT mRNA expression in human Huh-7 cells at 2.5 uM measured after 24 hrs by qRT-PCR analysis; format: functional, cell-based
Summary of the method: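 Huh7 cells exposed to 2.5 μM for 24 h, then RNA harvested. GNMT mRNA quantified by qRT-PCR, normalised to an internal control and expressed as fold over solvent control; means ± SD, n = 3.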

[24] = Toxicity in mouse xenografted with human Huh-7 cells assessed as body weight at 25 to 300 mg/kg, po treated for 30 days; format: organism-based; settings: in vivo, 720 h, dose 25-300 mg/kg, time 30 day; summary of the method: as §5
Huh-7 [25] = assay: Induction of GNMT protein expression in human Huh-7 cells at 2.5 uM measured after 24 hrs; format: functional, cell-based

fold change (FC) [1]	fold change (FC) [2]	SMILES	also measured
0.99	3.31	C/C(=N\NC(=O)c1cc2ccccc2cc1O)c1ccc2ccccc2n1	–
5.94	7.56	O=C(NN=C(c1ccccn1)c1ccccn1)c1cc2ccccc2cc1O	–
1.15	1.33	C/C(=N\NC(=O)c1cc2ccccc2cc1O)c1cccnc1	–
1.04	1.22	O=C(N/N=C/c1ccco1)c1cc2ccccc2cc1O	–
1.09	1.79	O=C(N/N=C/c1ccccn1)c1cc2ccccc2cc1O	–
1.56	1.19	O=C(N/N=C/c1ccc[nH]1)c1cc2ccccc2cc1O	–
1.37	1.16	C/C(=N\NC(=O)c1cc2ccccc2cc1O)c1ccccc1	–
–	6.7	C/C(=N\NC(=O)c1cc2ccccc2cc1O)c1ccccn1	Activity [3]: Non-Toxic; inhibition (Huh-7 [21]): Active; Activity [22]: Dose-Dependent Effect; Activity (Huh-7 [23]): Active; Activity [24]: Non-Toxic; Activity (Huh-7 [25]): Active
0.9	1.2	COc1ccc(/C(C)=N/NC(=O)c2cc3ccccc3cc2O)cc1	–
1.01	1.11	O=C(N/N=C/c1ccc2ccccc2n1)c1cc2ccccc2cc1O	–
1.36	0.12	O=C(N/N=C/c1cccs1)c1cc2ccccc2cc1O	–
0.9	1.01	C/C(=N\NC(=O)c1cc2ccccc2cc1O)c1ccc([N+](=O)[O-])cc1	–
1.18	1.42	C/C(=N\NC(=O)c1cc2ccccc2cc1O)c1ccco1	–

More lines, now with the values behind:

SMILES	fold change (FC) [1]	fold change (FC) [2]	also measured
C/C(=N\NC(=O)c1ccccc1)c1ccccn1	6.96	0.59	–
C/C(=N\NC(=O)c1ccc(O)cc1O)c1ccccn1	1.5	4.88	–
C/C(=N\NC(=O)c1ccccc1N)c1ccccn1	11	0.93	–
C/C(=N\NC(=O)c1cc2ccccc2cc1O)c1ccc[nH]1	1.04	1.22	–
Cc1ccc(COc2ccc3ccc(=O)oc3c2)cc1	–	–	Activity [3]: Non-Toxic
C/C(=N\NC(=O)c1c(O)cccc1O)c1ccccn1	11	0.61	–
c1ccc(-n2ncc3c(N4CCC5(CC4)OCCO5)ncnc32)cc1	–	–	Activity [3]: Non-Toxic
O=C(N/N=C/c1ccccn1)c1ccccc1O	0.88	1.4	–
C/C(=N\NC(=O)c1cccnc1N)c1ccccn1	8.26	11.1	Activity (HepG2 [4]): Dose-Dependent Effect; inhibition (Huh-7 [5]): Active; Activity (Huh-7 [6]): Active; inhibition (HepG2 [7]): Dose-Dependent Effect; Activity (HepG2 [8]): inactive; Activity (Huh-7 [9]): Active; Activity (Hep 3B2): Dose-Dependent Effect; Activity (Huh-7 [10]): inactive; Activity [11]: Non-Toxic; Drug uptake [12]: Active; Activity [13]: Non-Toxic; Activity (HepG2 [14]): inactive; Activity (Huh-7 [15]): Dose-Dependent Effect; Activity (Huh-7 [16]): inactive; Activity [17]: Non-Toxic; inhibition (Huh-7 [18]): Dose-Dependent Effect; inhibition (HepG2 [19]): Active; Activity [20]: Non-Toxic
C/C(=N\NC(=O)c1ccccc1O)c1ccccn1	9.79	0.38	–
O=C(NN=C(c1ccccn1)c1ccccn1)c1ccc(O)cc1O	1.14	4.7	–
c1ccc(OCc2nc3ccccc3s2)cc1 [2-(PHENOXYMETHYL)BENZOTHIAZOLE]	–	–	Activity [3]: Non-Toxic
O=C(NN=C(c1ccccn1)c1ccccn1)c1ccccc1O	5.86	4.55	–
COc1ccccc1C(=O)N/N=C(\C)c1ccccn1	1.31	1.72	–
C/C(=N\NC(=O)c1cccc(O)c1)c1ccccn1	6.66	13.3	–
C/C(=N\NC(=O)c1cc2ccccc2cc1O)c1cccs1	1.42	1.24	–
